{
  "source": "ChEMBL document CHEMBL1155362",
  "about": "“Synthesis, characterization and derivatization of some novel types of mono- and bis-imidazolidineiminothiones and imidazolidineiminodithiones with antitumor, antiviral, antibacterial and antifungal activities--part I” (Eur J Med Chem, 2009)",
  "key": {"Human alphaherpesvirus 1 [1]": {"system": "Human alphaherpesvirus 1", "assay": "Antiviral activity against HSV1 infected african green monkey Vero cells at 10^-4 dilution of 5 mg/ml by plaque formation assay", "type": "functional", "summary_of_the_method": "(§1)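 Compound dilutions prepared from a 5 mg/mL DMSO stock, using the maximum non-toxic dilution for Vero cells over 3 days; 0.1 mL virus (10³) mixed with 0.1 mL compound for 1 h at room temperature; mixture inoculated onto washed Vero monolayers in 12-well plates and adsorbed at 37 °C; 2× MEM/agarose overlay applied; read-out % reduction in plaque count versus untreated virus control.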"}, "Salmonella typhi [2]": {"system": "Salmonella typhi", "assay": "Antibacterial activity against Salmonella typhi NCIMB 9331 at 4 mg/ml by agar disk diffusion assay", "type": "functional, Salmonella enterica subsp. enterica serovar Typhi", "settings": "Salmonella enterica, read-out: DIZ"}, "Candida albicans [3]": {"system": "Candida albicans", "assay": "Antifungal activity against Candida albicans IMRU 3669 at 4 mg/ml by agar disk diffusion assay", "type": "functional", "settings": "read-out: DIZ"}, "Aspergillus niger [4]": {"system": "Aspergillus niger", "assay": "Antifungal activity against Aspergillus niger IMI 31726 at 4 mg/ml by agar disk diffusion assay", "type": "functional", "settings": "read-out: DIZ"}, "Coxsackievirus B4 [5]": {"system": "Coxsackievirus B4", "assay": "Antiviral activity against Coxsackievirus B4 infected african green monkey Vero cells at 10^-4 dilution of 5 mg/ml by plaque formation assay", "type": "functional, organism-based", "summary_of_the_method": "as §1"}, "Bacillus subtilis [6]": {"system": "Bacillus subtilis", "assay": "Antibacterial activity against Bacillus subtilis NCTC 1040 at 4 mg/ml by agar disk diffusion assay", "type": "functional", "settings": "read-out: DIZ"}, "Escherichia coli [7]": {"system": "Escherichia coli", "assay": "Antibacterial activity against Escherichia coli NCTC 10416 at 4 mg/ml by agar disk diffusion assay", "type": "functional", "settings": "read-out: DIZ"}, "Hepatovirus A [8]": {"system": "Hepatovirus A", "assay": "Antiviral activity against Hepatitis A virus infected african green monkey Vero cells at 10^-4 dilution of 5 mg/ml by plaque formation assay", "type": "functional", "summary_of_the_method": "as §1"}, "Staphylococcus aureus [9]": {"system": "Staphylococcus aureus", "assay": "Antibacterial activity against Staphylococcus aureus NCTC 7447 at 4 mg/ml by agar disk diffusion assay", "type": "functional", "settings": "read-out: DIZ"}, "Staphylococcus aureus [10]": {"system": "Staphylococcus aureus", "assay": "Antibacterial activity against Staphylococcus aureus NCTC 7447 at 1 mg/ml by agar disk diffusion assay", "type": "functional", "settings": "read-out: DIZ"}, "Bacillus subtilis [11]": {"system": "Bacillus subtilis", "assay": "Antibacterial activity against Bacillus subtilis NCTC 1040 at 1 mg/ml by agar disk diffusion assay", "type": "functional", "settings": "read-out: DIZ"}, "Aspergillus niger [12]": {"system": "Aspergillus niger", "assay": "Antifungal activity against Aspergillus niger IMI 31726 at 1 mg/ml by agar disk diffusion assay", "type": "functional", "settings": "read-out: DIZ"}, "Salmonella typhi [13]": {"system": "Salmonella typhi", "assay": "Antibacterial activity against Salmonella typhi NCIMB 9331 at 1 mg/ml by agar disk diffusion assay", "type": "functional, Salmonella enterica subsp. enterica serovar Typhi", "settings": "Salmonella enterica, read-out: DIZ"}, "Hepatovirus A [14]": {"system": "Hepatovirus A", "assay": "Antiviral activity against HAV infected african green monkey Vero cells at 10^-2 dilution of 5 mg/ml by plaque formation assay", "type": "functional", "summary_of_the_method": "as §1"}, "Human alphaherpesvirus 1 [15]": {"system": "Human alphaherpesvirus 1", "assay": "Antiviral activity against HSV1 infected african green monkey Vero cells at 10^-2 dilution of 5 mg/ml by plaque formation assay", "type": "functional", "summary_of_the_method": "as §1"}, "Escherichia coli [16]": {"system": "Escherichia coli", "assay": "Antibacterial activity against Escherichia coli NCTC 10416 at 1 mg/ml by agar disk diffusion assay", "type": "functional", "settings": "read-out: DIZ"}, "Candida albicans [17]": {"system": "Candida albicans", "assay": "Antifungal activity against Candida albicans IMRU 3669 at 1 mg/ml by agar disk diffusion assay", "type": "functional", "settings": "read-out: DIZ", "summary_of_the_method": "(§2)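 Fungi maintained on Czapek's Dox agar; agar well diffusion with 1 cm wells and […] of each concentration (1, 2.5, 5 mg/mL) in DMF; inhibition zone diameter measured.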"}, "Coxsackievirus B4 [18]": {"system": "Coxsackievirus B4", "assay": "Antiviral activity against Coxsackievirus B4 infected african green monkey Vero cells at 10^-2 dilution of 5 mg/ml by plaque formation assay", "type": "functional", "summary_of_the_method": "as §1"}, "Staphylococcus aureus [19]": {"system": "Staphylococcus aureus", "assay": "Antibacterial activity against Staphylococcus aureus NCTC 7447 at 5 mg/ml by agar disk diffusion assay", "type": "functional", "settings": "read-out: DIZ"}, "Hepatovirus A [20]": {"system": "Hepatovirus A", "assay": "Antiviral activity against HAV infected african green monkey Vero cells at 10^-3 dilution of 5 mg/ml by plaque formation assay", "type": "functional", "summary_of_the_method": "as §1"}, "Bacillus subtilis [21]": {"system": "Bacillus subtilis", "assay": "Antibacterial activity against Bacillus subtilis NCTC 1040 at 5 mg/ml by agar disk diffusion assay", "type": "functional", "settings": "read-out: DIZ"}, "Coxsackievirus B4 [22]": {"system": "Coxsackievirus B4", "assay": "Antiviral activity against Coxsackievirus B4 infected african green monkey Vero cells at 10^-3 dilution of 5 mg/ml by plaque formation assay", "type": "functional", "summary_of_the_method": "as §1"}, "Aspergillus niger [23]": {"system": "Aspergillus niger", "assay": "Antifungal activity against Aspergillus niger IMI 31726 at 5 mg/ml by agar disk diffusion assay", "type": "functional", "settings": "read-out: DIZ"}, "Candida albicans [24]": {"system": "Candida albicans", "assay": "Antifungal activity against Candida albicans IMRU 3669 at 5 mg/ml by agar disk diffusion assay", "type": "functional", "settings": "Candida albicans, IMRU 3669; read-out: DIZ", "summary_of_the_method": "as §2"}, "Human alphaherpesvirus 1 [25]": {"system": "Human alphaherpesvirus 1", "assay": "Antiviral activity against HSV1 infected african green monkey Vero cells at 10^-3 dilution of 5 mg/ml by plaque formation assay", "type": "functional", "summary_of_the_method": "as §1"}, "Salmonella typhi [26]": {"system": "Salmonella typhi", "assay": "Antibacterial activity against Salmonella typhi NCIMB 9331 at 5 mg/ml by agar disk diffusion assay", "type": "functional, Salmonella enterica subsp. enterica serovar Typhi", "settings": "Salmonella enterica, read-out: DIZ"}, "Escherichia coli [27]": {"system": "Escherichia coli", "assay": "Antibacterial activity against Escherichia coli NCTC 10416 at 5 mg/ml by agar disk diffusion assay", "type": "functional", "settings": "read-out: DIZ"}},
  "note": "Activity calls are given as the source filed them. The rule behind the calls is not given here.",
  "data": [
    {"smiles": "N=C1C(=S)N(c2ccc(Br)cc2)C(=O)N1c1ccc(Cl)c(C(F)(F)F)c1", "values": [
      {"measurement": "Activity", "setting": "Human alphaherpesvirus 1 [1]", "result": 50, "unit": "%"},
      {"measurement": "zone of inhibition at 4000 µg/mL", "setting": "Salmonella typhi [2]", "result": 16.5, "unit": "mm"},
      {"measurement": "zone of inhibition at 4000 µg/mL", "setting": "Candida albicans [3]", "result": 16, "unit": "mm"},
      {"measurement": "zone of inhibition at 4000 µg/mL", "setting": "Aspergillus niger [4]", "result": 16, "unit": "mm"},
      {"measurement": "Activity", "setting": "Coxsackievirus B4 [5]", "result": "inactive"},
      {"measurement": "zone of inhibition at 4000 µg/mL", "setting": "Bacillus subtilis [6]", "result": 16, "unit": "mm"},
      {"measurement": "zone of inhibition at 4000 µg/mL", "setting": "Escherichia coli [7]", "result": 18, "unit": "mm"},
      {"measurement": "Activity", "setting": "Hepatovirus A [8]", "result": "inactive"},
      {"measurement": "zone of inhibition at 4000 µg/mL", "setting": "Staphylococcus aureus [9]", "result": 17.5, "unit": "mm"}
    ]},
    {"smiles": "O=C1C(=S)N(c2ccc(Br)cc2)C(=O)N1c1ccc2c(c1)Cc1ccccc1-2", "values": [
      {"measurement": "zone of inhibition at 1000 µg/mL", "setting": "Staphylococcus aureus [10]", "result": 13, "unit": "mm"},
      {"measurement": "zone of inhibition at 1000 µg/mL", "setting": "Bacillus subtilis [11]", "result": 14, "unit": "mm"},
      {"measurement": "zone of inhibition at 1000 µg/mL", "setting": "Aspergillus niger [12]", "result": 13, "unit": "mm"},
      {"measurement": "zone of inhibition at 1000 µg/mL", "setting": "Salmonella typhi [13]", "result": 12, "unit": "mm"},
      {"measurement": "Activity", "setting": "Hepatovirus A [14]", "result": "inactive"},
      {"measurement": "Activity", "setting": "Human alphaherpesvirus 1 [15]", "result": 40, "unit": "%"},
      {"measurement": "zone of inhibition at 1000 µg/mL", "setting": "Escherichia coli [16]", "result": 11, "unit": "mm"},
      {"measurement": "zone of inhibition at 1000 µg/mL", "setting": "Candida albicans [17]", "result": 13, "unit": "mm"},
      {"measurement": "Activity", "setting": "Coxsackievirus B4 [18]", "result": "inactive"}
    ]},
    {"smiles": "CCOc1ccc(N2C(=O)N(c3ccc4c(c3)Cc3ccccc3-4)C(=N)C2=S)cc1", "values": [
      {"measurement": "zone of inhibition at 5000 µg/mL", "setting": "Staphylococcus aureus [19]", "result": 19, "unit": "mm"},
      {"measurement": "Activity", "setting": "Hepatovirus A [20]", "result": "inactive"},
      {"measurement": "zone of inhibition at 5000 µg/mL", "setting": "Bacillus subtilis [21]", "result": 17, "unit": "mm"},
      {"measurement": "Activity", "setting": "Coxsackievirus B4 [22]", "result": "inactive"},
      {"measurement": "zone of inhibition at 5000 µg/mL", "setting": "Aspergillus niger [23]", "result": 20, "unit": "mm"},
      {"measurement": "zone of inhibition at 5000 µg/mL", "setting": "Candida albicans [24]", "result": 15, "unit": "mm"},
      {"measurement": "Activity", "setting": "Human alphaherpesvirus 1 [25]", "result": 50, "unit": "%"},
      {"measurement": "zone of inhibition at 5000 µg/mL", "setting": "Salmonella typhi [26]", "result": 18, "unit": "mm"},
      {"measurement": "zone of inhibition at 5000 µg/mL", "setting": "Escherichia coli [27]", "result": 17, "unit": "mm"}
    ]}
  ]
}
